Bioassay records deposited in PubChem by several laboratories.
PPC-1+TRAIL kill: compounds killing PPC-1 cancer cells with TRAIL present, primary screen, TRAIL potentiator project, ATPLite luminescence, uHTS; AID 1443, 2008; hit rate 0.41% among 220,000; cell killing (% activity), % at 4 µM or 5 µM; PPC-1 cells + TRAIL, ATPLite viability luminescence;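 active means cell killing above 50% in the first pass at 4 µM, then a duplicate retest at 5 µM averaging 50% or more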
FLuc inhib CS: firefly luciferase enzyme inhibitors, primary screen, artefact control for luciferase-based inhibitor screens, biochemical, luminescence, ATPLite. AID 1006, 2008. inhibition, % at 10 µM. Luciferin 4-monooxygenase (Photinus pyralis), P08659. hit rate 1.5% among 200,000. 10 min;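 active means inhibition above about 50% when tested at 10 µM, limit read from the data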
Target sequence (P08659 whole entry, looked up): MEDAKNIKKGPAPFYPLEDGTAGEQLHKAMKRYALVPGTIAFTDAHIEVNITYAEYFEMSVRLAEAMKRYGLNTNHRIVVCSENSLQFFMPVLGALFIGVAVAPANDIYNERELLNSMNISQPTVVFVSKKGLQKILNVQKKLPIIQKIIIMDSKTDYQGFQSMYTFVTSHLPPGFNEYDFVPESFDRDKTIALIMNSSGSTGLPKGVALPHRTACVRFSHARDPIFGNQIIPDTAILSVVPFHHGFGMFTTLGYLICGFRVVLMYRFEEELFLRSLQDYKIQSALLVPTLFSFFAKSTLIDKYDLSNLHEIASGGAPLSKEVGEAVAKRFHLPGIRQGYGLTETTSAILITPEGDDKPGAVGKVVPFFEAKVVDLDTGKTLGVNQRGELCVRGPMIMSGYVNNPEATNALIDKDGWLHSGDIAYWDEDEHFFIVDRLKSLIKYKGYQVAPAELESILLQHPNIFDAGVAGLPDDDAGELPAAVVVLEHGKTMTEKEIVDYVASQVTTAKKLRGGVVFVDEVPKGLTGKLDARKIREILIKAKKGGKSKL
C8 TRAIL sens: viability loss with TRAIL in NB7+C8 cells, primary screen, TRAIL sensitizer project, cell-based, ATPlite luminescence | hit rate 1% among 360,000 | inhibition (viability loss, TRAIL sensitization), % at 10 µM;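 active means compounds causing at least 50% loss of cell viability in the single-dose screen, relative to plate controls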
FLuc stim CS: FLuc activators, initial screening, artefact control for FLuc-dependent activation tests, biochemical, ATPlite luminescence | Luciferin 4-monooxygenase (Photinus pyralis), P08659 | ATPlite luciferase biochemical, 10 min; 0 = ATP-free wells, 1 = DMSO control | activation factor at 10 µM | 200,000 tested, under 10 active | AID 1027, 2008;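 active means luciferase activation factor, scaled between plate controls, of at least 2 with compound at 10 µM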
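System: luciferase plus luciferin reagent, cell-free; medium: PBS as buffer for the ATP substrate; dosing: test compounds dosed from 2 mM stocks in 100% DMSO; timing: 10 min post-reagent at room temperature; measured by: luminescence measurement of luciferase light output; evaluation: luciferase activation, seen as luminescence increase over controls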
HSP90 inh: HSP90 inhibitors, primary screen, cell lysate, luminescence; Heat shock protein HSP 90 (rabbit reticulocyte lysate; luciferase refolding); AID 1789, 2009; hit rate 0.91% among 290,000; inhibition, % at 5.6 µM; Rabbit reticulocyte lysate, luciferase refolding luminescence, 3 h;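 active means inhibition above the screen-wide mean plus 3 SD, computed separately per campaign, cut at about 16% in these data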;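 further: inhibitors lower the luminescence because luciferase stays unfolded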
PPC1 cytotox: cytotoxicity in PPC-1 cells, confirmation, cytotoxicity control for TRAIL apoptosis potentiator project, cell-based, ATP content luminescence; shares compounds with PPC-1+TRAIL kill; PPC-1 viability, ATPlite luminescence, overnight; AID 1447, 2008; hit rate 50% among 1,200; cytotoxicity, % at 5 µM;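 active means reconfirmed compounds whose average cytotoxicity reaches 50% or more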
Hits are given with their value; i = inactive; nt = no result shown. Hits are enriched below; roughly 2% of the tested compounds scored in any of these assays.

SMILES	PPC-1+TRAIL kill	FLuc inhib CS	C8 TRAIL sens	FLuc stim CS	HSP90 inh	PPC1 cytotox
Cc1ccccc1-c1nc2sc(C)c(C)c2c(=O)o1	nt	nt	i	nt	i	nt
O=C(NCc1ccco1)/C(=C/c1ccc(C(F)(F)F)cc1)c1nc2ccccc2[nH]1	i	i	i	i	i	nt
Cc1cccc(NC(=S)NC(=O)C(c2ccccc2)c2ccccc2)n1	nt	nt	i	nt	i	nt
COc1cccc(-c2nc(-c3ccccn3)no2)c1OC	i	i	i	i	i	nt
Cc1nc(-c2coc3cc(OCC(=O)O)ccc3c2=O)cs1	i	78	50	i	i	i
COc1ccc(-c2nc3ncccn3c2Nc2ccc3c(c2)OCCO3)cc1	i	i	i	i	i	i
COc1ccc(NC(=O)c2cccc(S(=O)(=O)N3CCN(C)CC3)c2)c(OC)c1	nt	nt	i	nt	i	nt
COc1ccc(-c2cc3cc(F)ccc3cn2)cc1	nt	nt	i	nt	nt	nt
Cc1ccc(-c2noc(-c3cccs3)n2)cc1	i	i	i	i	i	nt
O=C(NCc1cccnc1)OC1CC2CC1[C@H]1CCCCN1C2=O (some centres undefined)	nt	nt	i	nt	nt	nt
COc1ccc(-c2cc(=Nc3ccc(C(=O)O)cc3)c3cc(C)ccc3o2)cc1	i	58	i	i	i	i
COc1ccccc1CNC(=O)CC12CC3CC(CC(Br)(C3)C1)C2	nt	nt	i	nt	i	nt
O=C(Nc1nnc(SCC(=O)N2CCCc3ccccc32)s1)c1ccc2ccccc2c1	64	92	83	i	i	nt
COc1ccc(C(=O)NCC2CCCCC2)cc1S(=O)(=O)N1CCOCC1	nt	nt	i	nt	nt	nt
O=C1CN(C(=O)c2ccc(F)cc2)c2ccccc2N1	nt	nt	i	nt	i	nt
O=C(Nc1ccc(N2CCOCC2)cc1)c1cc2c(s1)CCCCC2	i	i	i	i	i	nt
Nc1c(C(=O)Nc2nc3ccccc3s2)sc2nc(-c3cccs3)ccc12	i	i	95.9	i	i	nt
CCCCNC(=O)C[C@@H]1C[C@@]2(C(=O)OC)CCCCC=C2N(Cc2ccc(Cl)cc2Cl)C1=O	nt	nt	i	nt	nt	nt
O=C(COC(=O)c1cc(Br)ccc1O)Nc1cccnc1Cl	nt	nt	i	nt	nt	nt
Cc1ccc(-c2nc3cc(N)ccc3o2)cc1Br	nt	nt	i	nt	i	nt
CCN1CCN(c2oc(-c3ccco3)nc2C#N)CC1	i	nt	i	nt	i	nt
COCc1nnc(NC(=O)c2sc3ccccc3c2Cl)s1	i	63	i	i	i	i
CC(=O)N(CN1C(=O)c2ccccc2C1=O)c1cccc(C)c1	i	i	i	i	i	nt
COc1ccc(OCC(=O)Nc2cccc(OC)c2)cc1	i	i	i	i	i	nt
NNc1nc2c(-c3cccc(C(F)(F)F)c3)nnn2c2ccccc12	nt	nt	i	nt	i	nt
SMILES	PPC-1+TRAIL kill	FLuc inhib CS	C8 TRAIL sens	FLuc stim CS	HSP90 inh	PPC1 cytotox
O=C(Nc1ccc(-c2cn3ccsc3n2)cc1)C1CC1	61.3	87.2	68.8	i	i	64.3
O=C(NCCO)c1ccc2c3n(nc2c1)-c1ccccc1CO3	70.6	nt	70.2	nt	nt	70.3
CC(C)C[C@H]1CNC(=S)N1C[C@H]1CCCN1C[C@H](Cc1ccc(O)cc1)N1C[C@H](Cc2ccccc2)N(CC2CCCCCC2)C1=S	nt	nt	i	nt	nt	nt
Cc1ccc(NC(=O)c2cc(F)c(F)cc2Cl)nc1	i	i	i	i	i	nt
CCc1nc2ccc(C(=O)NCCC(C)C)cn2c1N(CCN(C)C)CC1CC1	nt	nt	i	nt	nt	nt
CCN(C(=O)COC(=O)CC1CCCCC1)c1c(N)n(Cc2ccccc2)c(=O)[nH]c1=O	nt	nt	i	nt	nt	nt
Fc1ccc(-c2cnn3c(-c4ccncc4)ccnc23)cc1	i	75.5	54.3	i	i	i
CCOC(=O)CSc1nc(-c2ccncc2)ccc1C#N	i	i	51	i	i	i
COc1ccc2c(c1)CCC/C2=N/OC(=O)c1ccccc1OC	i	i	i	i	i	nt
CCC(CNc1cc(OC)cc2cccnc12)NC1CCCCC1 (centres undefined)	i	nt	i	nt	29.2	i
COC(=O)C/C=N/N=C1/NC(=O)/C(=C/C(=O)O)S1	i	nt	i	nt	i	nt
COc1ccc(C)cc1S(=O)(=O)N1CCN(C)CC1c1ccccc1 (centres undefined)	nt	nt	i	nt	nt	nt
C=CCNC(=O)c1ccc2c3n(nc2c1)-c1ccc(Cl)cc1CO3	nt	nt	i	nt	nt	nt
CC(C)(C)NS(=O)(=O)c1ccc(OCC(=O)NCC2CCCO2)cc1 (centres undefined)	nt	nt	i	nt	nt	nt
CC(C)C[C@H]1CN(CCCC[C@H]2CNC(=O)C(=O)N2CCC2CCCCC2)C(=O)C(=O)N1CCC1CCCCC1	nt	nt	i	nt	nt	nt
CCOc1ccccc1CNC(=O)c1ccc2c(c1)N(CC)CCS2	nt	nt	i	nt	i	nt
CC(C)(C)c1ccc(/C=N/NC(=O)c2ccccn2)cc1	63.6	92.7	75.8	i	i	61.2
COC(=O)C(C(=O)OC)c1cc2c(cc1CNS(=O)(=O)c1ccc(C)cc1)OCO2	nt	nt	i	nt	nt	nt
COn1c(SCc2cccnc2)nc2ccccc2c1=O	i	i	i	i	i	nt
O=C(/C=C/c1ccccc1Cl)Nc1ccccc1	i	nt	i	nt	i	nt
Cc1cc(O)c(/C=N/c2ccccn2)c(=O)o1	i	i	i	i	i	nt
Nc1cc(-c2cccc([N+](=O)[O-])c2)[nH]n1	i	i	i	i	i	nt
CC1CN(C(=O)c2ccc(NS(=O)(=O)c3ccc(F)cc3)cc2)CC(C)O1 (centres undefined)	nt	nt	i	nt	i	nt
Cc1[nH]c2ccccc2c1/C=C/c1nc2ccccc2c(=O)[nH]1	i	nt	i	nt	i	nt
CCC(=O)N1CCCC1(C)C(=O)Nc1ccc(C)c(C)c1 (centres undefined)	nt	nt	i	nt	nt	nt
SMILES	PPC-1+TRAIL kill	FLuc inhib CS	C8 TRAIL sens	FLuc stim CS	HSP90 inh	PPC1 cytotox
CCOC(=O)c1c2c(n(-c3ccc(OC)cc3)c1C)C(=O)C(=O)c1ccccc1-2	nt	nt	95	nt	nt	nt
Cc1ccccc1Nc1nnc(SCC(=O)N(C)C2CCS(=O)(=O)C2)s1 (centres undefined)	i	i	i	i	i	nt
O=C(Nc1nc2ccc([N+](=O)[O-])cc2s1)c1ccco1	i	i	nt	i	i	i
O=c1cc(-c2ccccc2)[nH]c2nc3ccccc3n12	70	84	84	i	i	65
O=C(/C=C/c1ccc(O)cc1)c1ccc(NC2=C(N3CCCCC3)C(=O)c3ccccc3C2=O)cc1	69.7	i	i	i	i	57.9
COc1ccccc1N1CCN(c2ccc3ccccc3n2)CC1	nt	nt	48	nt	i	nt
CC(C)(C)c1ccc(NC(=O)Nc2ccc(OCC(=O)N3CCOCC3)cc2)cc1	63.1	91.6	78.0	i	i	63.1
CN(c1ccccc1)c1ccc(/C=N/N2CCOCC2)cc1	i	69.6	i	i	i	nt
